Laboratory results published in ChEMBL document CHEMBL1150770, “Design, synthesis and biological evaluation of bis(hydroxyphenyl) azoles as potent and selective non-steroidal inhibitors of 17beta-hydroxysteroid dehydrogenase type 1 (17beta-HSD1) for the treatment of estrogen-dependent diseases” (Bioorg Med Chem, 2008).
pIC50: −log10 of the molar value. Active and inactive are the calls of the source. No cut-off for these calls is given here.

Key:
[1] = target: Estrogen receptor beta (Homo sapiens) (UniProt Q92731); assay: Displacement of [2,4,6,7-3H]17beta-estradiol from human recombinant ERbeta receptor relative to 17-beta-estradiol
Summary of the method: (§1)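 ERα or ERβ (0.25 pmol) incubated with [2,4,6,7-3H]-E2 (10 nM) and test compound, 1 h, room temperature, 5% DMSO final. Non-specific binding with diethylstilbestrol (10 µM). Bound complexes captured on hydroxyapatite, washed, resuspended in ethanol and counted by liquid scintillation. RBA derived from inhibitor and E2 concentrations displacing 50% of bound labelled E2.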

[2] = target: T1, Estrogen receptor (Homo sapiens) (UniProt P03372); assay: Displacement of [2,4,6,7-3H]17beta-estradiol from human recombinant ERalpha receptor relative to 17-beta-estradiol; summary of the method: as §1
T1 sequence (whole entry): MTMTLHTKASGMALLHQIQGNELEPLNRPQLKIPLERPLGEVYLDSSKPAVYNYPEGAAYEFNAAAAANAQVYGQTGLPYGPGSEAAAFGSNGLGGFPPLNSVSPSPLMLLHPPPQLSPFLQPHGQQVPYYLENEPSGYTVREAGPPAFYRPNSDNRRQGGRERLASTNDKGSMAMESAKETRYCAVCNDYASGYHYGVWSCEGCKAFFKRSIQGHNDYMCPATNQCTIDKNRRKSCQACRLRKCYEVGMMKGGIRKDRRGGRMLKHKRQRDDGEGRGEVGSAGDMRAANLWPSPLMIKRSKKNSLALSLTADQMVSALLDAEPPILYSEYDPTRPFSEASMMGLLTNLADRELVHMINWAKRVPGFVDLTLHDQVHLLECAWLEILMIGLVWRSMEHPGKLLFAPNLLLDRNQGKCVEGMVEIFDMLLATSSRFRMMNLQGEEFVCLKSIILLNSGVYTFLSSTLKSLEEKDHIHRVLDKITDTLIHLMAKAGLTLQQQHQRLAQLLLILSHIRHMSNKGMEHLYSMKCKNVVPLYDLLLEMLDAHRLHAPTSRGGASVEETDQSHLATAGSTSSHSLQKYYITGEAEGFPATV

[3] = Apparent permeability across human Caco-2 cells; assay type: ADME, cell-based
Summary of the method: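 Caco-2 monolayers cultured 10 days at higher seeding density; cassette dosing with four reference compounds; donor concentration 50 µM in 0.2 M MES pH 6.5 with 1% ethanol or DMSO. Acceptor sampled at 0, 60, 120, 180 min, donor at 0 and 180 min; LC/MS/MS analysis; triplicate runs; monolayer integrity by TEER and lucifer yellow.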

Homo sapiens = species on record: Homo sapiens; assay: Selectivity ratio of IC50 for human 17beta-HSD2 to IC50 for human 17beta-HSD1
Summary of the method: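 Selectivity factor computed as IC50 for placental microsomal 17β-HSD2 (E2 500 nM, NAD+ 1500 µM) divided by IC50 for placental cytosolic 17β-HSD1 (E1 500 nM, NADH 500 µM).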

[4] = target: T2, 17-beta-hydroxysteroid dehydrogenase type 1 (Homo sapiens, UniProt P14061); assay: Inhibition of human placental 17beta-HSD1 using estrone substrate
T2 sequence (P14061 whole entry): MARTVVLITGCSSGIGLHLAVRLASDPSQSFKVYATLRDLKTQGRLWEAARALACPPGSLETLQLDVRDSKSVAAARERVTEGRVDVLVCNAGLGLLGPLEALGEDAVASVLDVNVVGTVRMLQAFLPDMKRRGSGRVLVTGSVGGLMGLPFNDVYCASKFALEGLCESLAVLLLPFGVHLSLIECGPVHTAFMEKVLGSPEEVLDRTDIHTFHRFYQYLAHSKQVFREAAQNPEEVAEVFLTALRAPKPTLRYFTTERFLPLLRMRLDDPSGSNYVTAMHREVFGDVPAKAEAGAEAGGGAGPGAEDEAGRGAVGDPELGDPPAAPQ
Summary of the method: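 Cytosolic fraction of human placenta incubated at 37 °C with NADH (500 µM) and inhibitor in 50 mM phosphate buffer, 20% glycerol, 1 mM EDTA, DMSO 1% final. Started with unlabelled plus [3H]-E1 (500 nM final); stopped after 10 min with HgCl2, extracted into diethylether. E1/E2 separated by HPLC with radio detection.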

[5] = target: T3, 17-beta-hydroxysteroid dehydrogenase type 2 (Homo sapiens, UniProt P37059); assay: Inhibition of human placental 17beta-HSD2 using 17-beta-estradiol substrate
T3 sequence (P37059 whole entry): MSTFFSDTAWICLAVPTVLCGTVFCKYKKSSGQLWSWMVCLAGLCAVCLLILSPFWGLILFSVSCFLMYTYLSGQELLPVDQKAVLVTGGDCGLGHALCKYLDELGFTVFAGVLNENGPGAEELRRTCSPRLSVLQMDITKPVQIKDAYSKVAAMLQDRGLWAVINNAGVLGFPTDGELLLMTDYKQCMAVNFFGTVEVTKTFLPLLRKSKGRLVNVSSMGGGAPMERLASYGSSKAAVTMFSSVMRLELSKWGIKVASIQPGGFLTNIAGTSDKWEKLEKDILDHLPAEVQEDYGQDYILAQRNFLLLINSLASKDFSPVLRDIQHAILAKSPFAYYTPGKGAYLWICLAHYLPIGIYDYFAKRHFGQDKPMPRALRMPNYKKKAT
Summary of the method: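 Human placental microsomal fraction incubated 20 min at 37 °C with NAD+ (1500 µM), test compound and unlabelled plus [3H]-E2 (500 nM final). Extraction and HPLC with radio detection as for 17β-HSD1. Conversion = AUC(E1)/[AUC(E1)+AUC(E2)] × 100.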

T47D = assay: Estrogenic effect in human T47D cells assessed as stimulation of cell proliferation at 100 nM by MTT assay; assay type: functional, cell-based
Summary of the method: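 T-47D cells grown 48 h in phenol red-free RPMI 1640 with 5% DCC-FCS, then treated with compound at 100 nM final (ethanol 1% final). E2 0.1 nM as positive control, ethanol as negative control. Medium and additives renewed every 2–3 days; after 8 days MTT reduction read at 590 nm. Stimulation = (proliferation relative to control set at 1, minus 1) × 100%.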

[6] = target: T2, 17-beta-hydroxysteroid dehydrogenase type 1; assay: Inhibition of 17-beta-HSD1-mediated 17-beta-estradiol formation in human T47D cells; assay type: cell-based
Summary of the method: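 T47D cells, which express both 17β-HSD1 and 17β-HSD2, were kept in RPMI 1640 with 10% FCS at 37 °C, 5% CO₂. They were seeded in DMEM with FCS, then after 24 h switched to serum-free DMEM. Test compound was added in DMSO (1% final) and pre-incubated 30 min. Unlabelled plus [³H]-E1 (50 nM final) was added for 2.5 h. Steroids were extracted with ether, and E2 formed was quantified by HPLC with radiodetection.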

Sequence of Estrogen receptor beta (Homo sapiens) (Q92731 whole entry): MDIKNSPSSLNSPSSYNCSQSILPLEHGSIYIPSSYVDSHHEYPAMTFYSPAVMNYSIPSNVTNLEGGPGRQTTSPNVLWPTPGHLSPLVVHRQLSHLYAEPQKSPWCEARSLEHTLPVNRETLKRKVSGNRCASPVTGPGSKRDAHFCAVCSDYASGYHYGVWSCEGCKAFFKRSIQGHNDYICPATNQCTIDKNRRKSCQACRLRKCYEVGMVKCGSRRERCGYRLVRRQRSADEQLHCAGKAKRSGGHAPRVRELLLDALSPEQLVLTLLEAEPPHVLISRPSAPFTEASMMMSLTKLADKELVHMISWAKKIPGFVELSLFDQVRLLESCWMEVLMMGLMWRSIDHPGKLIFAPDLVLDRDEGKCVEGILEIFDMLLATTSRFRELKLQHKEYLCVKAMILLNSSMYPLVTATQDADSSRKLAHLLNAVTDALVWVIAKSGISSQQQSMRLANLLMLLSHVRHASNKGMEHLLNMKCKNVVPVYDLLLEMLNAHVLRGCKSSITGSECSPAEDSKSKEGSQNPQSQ

Row | SMILES | RBA [1] | RBA [2] | Papp [3] | Ratio IC50 (Homo sapiens) | pIC50 [4] | pIC50 [5] | pIC50 [6] | Activity (T47D)
1 | Oc1ccc(-c2cn(-c3cccc(O)c3)nn2)cc1 | 0.01% | 0.01% | – | 9 | 6.08 | 5.14 | – | –
2 | Oc1ccc(-n2cc(-c3cccc(O)c3)nn2)cc1 | < 0.01% | < 0.01% | – | 6 | 5.88 | 5.09 | – | –
3 | Oc1ccc(-c2cc(-c3cccc(O)c3)on2)cc1 | < 0.01% | 0.01% | – | 0.2 | 5.79 | 6.57 | – | –

Now from value to compound, other results behind:

Row | RBA [1] | RBA [2] | Papp [3] | Ratio IC50 (Homo sapiens) | pIC50 [4] | pIC50 [5] | pIC50 [6] | SMILES | Activity (T47D)
4 | 0.5% | 0.01% | 7.9 ×10⁻⁶ cm/s | 56 | 6.51 | 4.76 | 6.42 | Oc1ccc(-c2cnc(-c3cccc(O)c3)o2)cc1 | inactive
5 | 0.01% | 0.01% | – | 0.1 | 5.73 | 6.60 | – | Oc1ccc(-c2coc(-c3cccc(O)c3)n2)cc1 | –
